Laboratory results: ChEMBL document CHEMBL3853334, “Brain penetrant liver X receptor (LXR) modulators based on a 2,4,5,6-tetrahydropyrrolo[3,4-c]pyrazole core” (Bioorg Med Chem Lett, 2016)

Tests used:
[1] = target: Cytochrome P450 2C9 (Homo sapiens, UniProt P11712); assay: Inhibition of CYP2C9 (unknown origin)
[2] = target: Cytochrome P450 2D6 (Homo sapiens, UniProt P10635); assay: Inhibition of CYP2D6 (unknown origin)
[3] = target: Cytochrome P450 3A4 (Homo sapiens, UniProt P08684); assay: Inhibition of CYP3A4 (unknown origin)
Cytochrome P450 3A4, sequence (P08684 whole entry): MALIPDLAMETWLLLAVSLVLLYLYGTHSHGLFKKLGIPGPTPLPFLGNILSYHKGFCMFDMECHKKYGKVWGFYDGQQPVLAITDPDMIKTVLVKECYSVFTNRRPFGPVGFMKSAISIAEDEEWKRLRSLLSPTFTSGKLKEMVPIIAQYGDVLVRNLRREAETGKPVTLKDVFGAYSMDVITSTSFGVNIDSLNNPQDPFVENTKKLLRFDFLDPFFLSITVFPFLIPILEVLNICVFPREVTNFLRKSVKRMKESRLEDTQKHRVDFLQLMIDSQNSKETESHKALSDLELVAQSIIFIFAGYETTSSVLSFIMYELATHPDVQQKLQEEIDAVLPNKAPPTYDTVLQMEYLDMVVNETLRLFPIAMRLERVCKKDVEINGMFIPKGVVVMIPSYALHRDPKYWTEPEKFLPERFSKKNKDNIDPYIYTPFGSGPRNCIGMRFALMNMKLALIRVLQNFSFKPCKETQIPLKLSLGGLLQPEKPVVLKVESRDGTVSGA

[4] = Half life in mouse liver microsomes; assay type: ADME
[5] = Half life in rat liver microsomes; assay type: ADME
[6] = Half life in human liver microsomes; assay type: ADME
[7] = Drug uptake in wild type C57BL mouse brain at 30 mg/kg, po measured after 4 hrs; assay type: ADME, organism-based; details: read-out: Drug uptake
[8] = Drug uptake in Sprague-Dawley rat brain at 30 mg/kg qd administered via oral gavage for 5 days measured 4 hrs post last dose; assay type: ADME, organism-based; details: read-out: Drug uptake
How it was run: (§1)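 Sprague–Dawley rats, oral dosing once daily for 5 days at 1, 3 or 10 mg/kg/day, with a reference LXR agonist at 30 mg/kg in the same study. Drug levels were measured in plasma and brain. Brain ABCA1 mRNA was also measured, along with Aβ1–40 and Aβ1–42 in cerebrum and CSF.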

[9] = Plasma concentration in wild type C57BL mouse at 30 mg/kg, po measured after 4 hrs; assay type: ADME, organism-based
[10] = system: Rattus norvegicus; assay: Induction of ABCA1 mRNA expression in Sprague-Dawley rat brain at 30 mg/kg qd administered via oral gavage for 5 days measured 4 hrs post last dose relative to control; assay type: functional
[11] = Plasma concentration in Sprague-Dawley rat at 30 mg/kg qd administered via oral gavage for 5 days measured 4 hrs post last dose; assay type: ADME, organism-based; how it was run: as §1
[12] = Plasma concentration in Sprague-Dawley rat at 1 mg/kg qd administered via oral gavage for 5 days measured 4 hrs post last dose; assay type: ADME, organism-based; how it was run: as §1
[13] = Drug uptake in Sprague-Dawley rat brain at 5 mg/kg, po measured after 4 hrs; assay type: ADME, organism-based; details: read-out: Drug uptake
How it was run: (§2)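 Male Sprague–Dawley rats, single oral dose of 5 mg/kg. Plasma and brain drug levels, plus brain ABCA1 mRNA, were measured 4 h after dosing.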

[14] = Drug uptake in Sprague-Dawley rat brain at 10 mg/kg qd administered via oral gavage for 5 days measured 4 hrs post last dose; assay type: ADME, organism-based; details: read-out: Drug uptake; how it was run: as §1
[15] = Plasma concentration in Sprague-Dawley rat at 3 mg/kg qd administered via oral gavage for 5 days measured 4 hrs post last dose; assay type: ADME, organism-based; how it was run: as §1
[16] = Plasma concentration in Sprague-Dawley rat at 10 mg/kg qd administered via oral gavage for 5 days measured 4 hrs post last dose; assay type: ADME, organism-based; how it was run: as §1
[17] = Drug uptake in Sprague-Dawley rat brain at 3 mg/kg qd administered via oral gavage for 5 days measured 4 hrs post last dose; assay type: ADME, organism-based; details: read-out: Drug uptake; how it was run: as §1
[18] = Drug uptake in wild type C57BL mouse brain at 3 mg/kg, po measured after 4 hrs; assay type: ADME, organism-based; details: read-out: Drug uptake
How it was run: (§3)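 Wild-type C57BL mice, single oral dose of 1 or 3 mg/kg. Plasma and brain drug levels were measured 4 h post-dose, and brain ABCA1 mRNA induction was compared with vehicle control.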

[19] = Plasma concentration in wild type C57BL mouse at 3 mg/kg, po measured after 4 hrs; assay type: ADME, organism-based; how it was run: as §3
[20] = Plasma concentration in Sprague-Dawley rat at 5 mg/kg, po measured after 4 hrs; assay type: ADME, organism-based; how it was run: as §2
[21] = Drug uptake in Sprague-Dawley rat brain at 1 mg/kg qd administered via oral gavage for 5 days measured 4 hrs post last dose; assay type: ADME, organism-based; details: read-out: Drug uptake; how it was run: as §1
[22] = Plasma concentration in wild type C57BL mouse at 1 mg/kg, po measured after 4 hrs; assay type: ADME, organism-based; how it was run: as §3
[23] = Drug uptake in wild type C57BL mouse brain at 1 mg/kg, po measured after 4 hrs; assay type: ADME, organism-based; details: read-out: Drug uptake; how it was run: as §3

Cytochrome P450 2C9, sequence (P11712 whole entry): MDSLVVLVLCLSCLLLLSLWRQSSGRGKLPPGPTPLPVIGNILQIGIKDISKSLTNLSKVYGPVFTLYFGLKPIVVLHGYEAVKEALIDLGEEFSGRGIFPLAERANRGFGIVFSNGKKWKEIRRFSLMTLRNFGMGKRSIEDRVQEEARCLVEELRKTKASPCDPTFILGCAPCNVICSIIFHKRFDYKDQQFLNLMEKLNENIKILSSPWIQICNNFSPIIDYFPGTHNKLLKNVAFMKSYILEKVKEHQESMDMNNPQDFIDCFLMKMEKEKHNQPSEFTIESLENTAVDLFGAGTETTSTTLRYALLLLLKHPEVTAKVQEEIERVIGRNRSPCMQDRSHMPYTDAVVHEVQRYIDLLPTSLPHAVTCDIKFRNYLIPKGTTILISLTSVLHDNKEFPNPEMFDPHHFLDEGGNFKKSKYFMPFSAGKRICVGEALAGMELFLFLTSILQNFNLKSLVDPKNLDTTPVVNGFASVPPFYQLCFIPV
Cytochrome P450 2D6, sequence (P10635 whole entry): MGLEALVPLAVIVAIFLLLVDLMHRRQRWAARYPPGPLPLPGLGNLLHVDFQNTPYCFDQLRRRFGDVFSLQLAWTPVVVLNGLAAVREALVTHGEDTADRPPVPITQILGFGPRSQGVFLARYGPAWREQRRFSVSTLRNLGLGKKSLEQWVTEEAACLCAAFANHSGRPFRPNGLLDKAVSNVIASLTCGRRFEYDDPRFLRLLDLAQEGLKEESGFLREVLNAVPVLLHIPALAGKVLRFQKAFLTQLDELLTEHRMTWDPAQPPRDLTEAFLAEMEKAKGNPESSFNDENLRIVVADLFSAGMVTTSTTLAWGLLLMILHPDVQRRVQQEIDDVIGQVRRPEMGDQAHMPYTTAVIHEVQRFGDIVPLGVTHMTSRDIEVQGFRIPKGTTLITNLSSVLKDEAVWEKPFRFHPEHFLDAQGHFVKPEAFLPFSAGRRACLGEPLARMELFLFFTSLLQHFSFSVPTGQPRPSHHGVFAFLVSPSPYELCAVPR

SMILES	IC50 [1] [µM]	IC50 [2] [µM]	IC50 [3] [µM]	half-life [4] [h]	half-life [5] [h]	half-life [6] [h]	other results
COc1cc(N2Cc3cn(-c4cccc(S(C)(=O)=O)c4)nc3[C@H]2C(C)C)cc(C)n1	3.81	25.7	> 30	> 0.367	–	–	–
CC(C)[C@@H]1c2nn(-c3cccc(S(C)(=O)=O)c3)cc2CN1c1ncc(CO)c(C(F)(F)F)n1	0.373	–	3.05	–	3.12	> 1	–
CC(C)[C@@H]1c2nn(-c3cccc(S(C)(=O)=O)c3)cc2CN1c1nccc(C(F)(F)F)n1	2.11	25.7	> 30	> 1	> 1	> 1	–
CC(C)[C@@H]1c2nn(-c3ccc(CO)c(S(C)(=O)=O)c3)cc2CN1c1ncc(CO)c(C(F)(F)F)n1	0.493	7.75	7.7	–	> 1	> 1	–
O=S(=O)(c1ccccc1)N(CC(F)(F)F)c1ccc(C(O)(C(F)(F)F)C(F)(F)F)cc1 [T091317]	–	–	–	–	–	–	concentration at 4 h [7]: 8050 nM; concentration at 4 h [8]: 5360 nM; concentration at 4 h [9]: 3770 nM; fold change (FC) [10]: 5; concentration at 4 h [11]: 2800 nM
COc1ncnc(N2Cc3cn(-c4cccc(S(C)(=O)=O)c4)nc3[C@H]2C(C)C)c1F	1.44	27	2.5	–	> 1	> 1	–
CC(C)[C@@H]1CN(c2ccc(CO)c(S(C)(=O)=O)c2)CCN1c1ncc(CO)c(C(F)(F)F)n1	–	–	–	–	1.15	0.717	–
COc1cc(N2Cc3cn(-c4cccc(S(C)(=O)=O)c4)nc3[C@H]2C(C)(C)C)ccn1	8.3	7.8	> 30	1.1	> 1	> 1	concentration at 4 h [12]: 187 nM; concentration at 4 h [13]: 2280 nM; concentration at 4 h [14]: 5040 nM; concentration at 4 h [15]: 463 nM; concentration at 4 h [16]: 1570 nM; concentration at 4 h [17]: 1560 nM; concentration at 4 h [18]: 1020 nM; concentration at 4 h [19]: 1080 nM; concentration at 4 h [20]: 1220 nM; concentration at 4 h [21]: 641 nM
COc1ncc(F)c(N2Cc3cn(-c4cccc(S(C)(=O)=O)c4)nc3[C@H]2C(C)C)n1	0.858	12.7	15.4	–	> 1	> 1	concentration at 4 h [22]: 50 nM
CC(C)[C@@H]1c2nn(-c3cccc(S(C)(=O)=O)c3)cc2CN1c1ccnc(C(F)(F)F)n1	1.87	20.9	12.8	> 1	> 1	> 1	concentration at 4 h [13]: 2060 nM; concentration at 4 h [18]: 3150 nM; concentration at 4 h [19]: 2890 nM; concentration at 4 h [20]: 1740 nM
CC(C)[C@@H]1c2nn(-c3cccc(S(C)(=O)=O)c3)cc2CN1c1cc(C(F)(F)F)ncn1	5.21	> 30	> 30	0.833	> 1	> 1	–
Cc1nc(N2Cc3cn(-c4cccc(S(C)(=O)=O)c4)nc3[C@H]2C(C)C)cc(C(F)(F)F)n1	5.04	15.8	21.1	> 1	> 1	> 1	concentration at 4 h [13]: 825 nM; concentration at 4 h [23]: 212 nM; concentration at 4 h [22]: 143 nM; concentration at 4 h [20]: 423 nM
COc1nc(C)cc(N2Cc3cn(-c4cccc(S(C)(=O)=O)c4)nc3[C@H]2C(C)C)n1	5.75	24.2	–	> 1	> 1	> 1	concentration at 4 h [22]: 2 nM
COc1cc(N2Cc3cn(-c4cccc(S(C)(=O)=O)c4)nc3[C@H]2C(C)C)nc(C)n1	6.62	5.37	12.9	–	–	> 1	–
COc1cc(N2Cc3cn(-c4cccc(S(C)(=O)=O)c4)nc3[C@H]2C(C)C)ccn1	5.63	> 30	> 30	> 1	> 1	> 1	–
